Screens deposited in PubChem by several laboratories.
Only some compounds are listed: those with a hit (about 2.6% of all), similar ones and a draw of the others.
AHR act: AHR activators, primary screen, cell-based, luminescence, luciferase reporter, human; actives 2.5% (n = 320,000); activation, % at 5 µM; AHR-responsive luciferase reporter cells; in the data active means activation above about 47%;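 further: 0% = vehicle wells and 100% = reference agonist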
PolyA inhibitor: polyadenylation inhibitors in yeast reporter cells, primary screen, luminescence, S. cerevisiae; S. cerevisiae SKY197-pL101 polyadenylation reporter, beta-gal luminescence; efflux-impaired pdr1/pdr3 knockout yeast; score 100 = 6 SD above DMSO; activity score, % at 12 µM; actives 0.02% (n = 300,000); AID 1875, 2009;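 active means lowest replicate activity score at least 50, where 100 means six control SD above control mean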;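 further: yeast exposed to compound for 9 h at 30 °C; higher score means more reporter readthrough which indicates perturbed polyadenylation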
proCasp7 act: procaspase-7 activators, primary screen, counter-screen for procaspase-3 activator project, biochemical, absorbance, HTS, human; AID 463210, 2010; Caspase-7 (Homo sapiens), P55210; recombinant procaspase-7, Ac-DEVD-pNA absorbance 405 nm; D23A/D198A/D206A triple mutant, cannot self-cleave; scale: DMSO 0, 5 µM enzyme 100; actives 0.093% (n = 330,000); activation, % at 8.5 µM;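 active means percent activation above the screen-wide mean plus 3 SD, cut at about 25% in these data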
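Assay system: Uncleavable procaspase-7 mutant enzyme / Input: 2 µM procaspase-7 mutant as dispensed / Dosing: single nominal 8.5 µM compound dose, 0.8% DMSO final / Timing: 1 h enzyme–compound preincubation and 2 h substrate reaction, both 25 °C / Detection: p-Nitroaniline absorbance at 405 nm, read at 0 and 120 min / Replication: singlicate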
procasp3 activ: activators of human procaspase-3 D3A mutant, primary screen, biochemical, absorbance, PC-3 D3A mutant, single concentration; Caspase-3 (Homo sapiens), P42574; recombinant procaspase-3 D3A, Ac-DEVD-pNA absorbance 405 nm; activation, % at 8.5 µM; actives 0.11% (n = 330,000); AID 463141, 2010;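 active means activation above the mean of all tested compounds plus 3 SD, cut at about 21% in these data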;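 further: 0% = DMSO alone and 100% = DMSO wells spiked with extra 5 µM PC-3 D3A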
Target sequence (P42574 whole entry D9A/D28A/D175A): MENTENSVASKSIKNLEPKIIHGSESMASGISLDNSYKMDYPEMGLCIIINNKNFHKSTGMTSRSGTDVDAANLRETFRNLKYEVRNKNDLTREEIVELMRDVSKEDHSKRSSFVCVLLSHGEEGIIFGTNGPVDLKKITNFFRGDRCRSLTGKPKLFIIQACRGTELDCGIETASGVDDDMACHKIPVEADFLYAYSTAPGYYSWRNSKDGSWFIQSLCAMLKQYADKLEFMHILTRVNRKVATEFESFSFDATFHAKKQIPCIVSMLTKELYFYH
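Assay system: Autoprocessing-dead procaspase-3 D3A mutant enzyme; also added: Ac-DEVD-pNA; doses: one concentration, 8.5 µM nominal, 0.8% DMSO; times: 1 h compound preincubation, 2 h substrate hydrolysis at 25 °C; technique: 405 nm absorbance of p-nitroaniline, reads at 0 and 120 min; measure: % activation between DMSO and enzyme-spiked controls; repeats: single replicate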
AHR act confirm: AHR activators, confirmation, cell-based, luminescence, luciferase reporter, human; human cells, AHR-responsive luciferase reporter; shares compounds with AHR act; activation, % at 9 µM; actives 87% (n = 2,300); in the data active means activation above about 49%;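 further: HepG2 hepatoma cells carrying a DRE-driven firefly luciferase reporter; 0% = vehicle wells and 100% = reference agonist wells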
PXR counter: human PXR activators, counter-screen for AHR activator project, cell-based, luciferase luminescence | AID 434939, 2010 | cell-based PXR reporter | shares compounds with AHR act | actives 88% (n = 2,300) | activation, % at 11.6 µM; in the data active means activation above about 11%;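 further: human hepatoma DPX-2 cells expressing full-length human PXR; 0% = DMSO and 100% = reference agonist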
Target sequence (O75469 whole entry, looked up): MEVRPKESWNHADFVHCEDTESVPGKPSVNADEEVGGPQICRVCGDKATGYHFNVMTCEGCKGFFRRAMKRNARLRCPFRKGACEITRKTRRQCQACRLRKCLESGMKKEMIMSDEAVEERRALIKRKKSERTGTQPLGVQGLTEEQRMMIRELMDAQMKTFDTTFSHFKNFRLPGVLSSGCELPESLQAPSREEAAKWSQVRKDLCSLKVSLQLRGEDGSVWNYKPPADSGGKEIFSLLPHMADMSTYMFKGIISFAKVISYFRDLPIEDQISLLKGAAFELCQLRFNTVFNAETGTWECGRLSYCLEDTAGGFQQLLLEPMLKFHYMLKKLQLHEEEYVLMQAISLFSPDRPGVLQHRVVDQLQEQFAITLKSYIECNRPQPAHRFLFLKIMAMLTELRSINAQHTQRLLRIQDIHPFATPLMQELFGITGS
Numbers without * were called inactive; nt = no result given.

SMILES | AHR act | PolyA inhibitor | proCasp7 act | procasp3 activ | AHR act confirm | PXR counter
CC(C)c1ccc(NC(=O)COC(=O)CC2CCCC2)cc1 | 1.3 | nt | -8.6 | -5.0 | nt | nt
Cc1ccc(C2(c3ccccc3)NC(=O)N(CC(=O)NC3CCS(=O)(=O)C3)C2=O)cc1C (stereo not given) | -0.9 | nt | -6.6 | 6.5 | nt | nt
CCN1CCCC1CN(Cc1cc2ccc(C)cc2[nH]c1=O)C(=S)Nc1ccc(OC)cc1 (stereo not given) | -1.2 | -11.6 | -4.7 | 10.7 | nt | nt
Clc1ccc(OCCn2ccnc2)c(Cl)c1 | 25.2 | -17.9 | 0.0 | 10.4 | nt | nt
Cc1ccc2sc(NNC(=O)C3COc4ccccc4O3)nc2c1C (stereo not given) | 137.3* | nt | -13.0 | 1.6 | 65.5* | 48.4*
C=CCc1c(C)nc(SC)nc1Nc1ccccc1 | 104.4* | -17.3 | -6.8 | 0.1 | 58.4* | 104.6*
CCOC(=O)N1CCC(NC(=O)CS(=O)Cc2nc(-c3ccc(Cl)cc3)oc2C)CC1 (stereo not given) | 4.4 | -4.8 | 3.4 | -4.1 | nt | nt
COc1ccc(Cl)cc1N/C(N)=N/c1nc(C)cc(C)n1 | 41.3 | 12.1 | 2.9 | -0.7 | nt | nt
COc1ccccc1C(=O)Nc1ccc2c(c1)CN(Cc1cnc(C)s1)CC2 | 112.9* | 7.2 | 6.3 | -3.7 | 55.7* | 12.8*
COc1ccc(-c2cc(C)no2)cc1S(=O)(=O)NCc1ccc(OC(C)C)cc1 | 0.7 | -15.6 | 8.8 | 7.8 | nt | nt
COC(=O)c1ccc(COc2ccc(/C=N/Nc3nc(C)cc(=O)[nH]3)cc2)cc1 | 9.1 | -4.5 | -8.0 | -3.4 | nt | nt
C=C(C)COc1ccc(-c2[nH]ncc2Oc2ccccc2OC)c(O)c1 | 98.0* | 4.0 | -4.9 | 0.3 | 55.5* | 65.9*
COC(=O)Nc1nnc(-c2ccccc2OC)s1 | 107.0* | -21.4 | 3.7 | 0.7 | 139.6* | 16.8*
Cc1ccc(NS(=O)(=O)c2cc3c4c(cccc4c2)C(=O)NC3=O)cc1C | 5.6 | -17.9 | 4.9 | -2.3 | nt | nt
CCN(Cc1ccccc1)c1ccc(/C=C(\C#N)c2ccccn2)cc1 | 86.4* | -7.1 | -25.0 | -17.7 | 70.1* | 43.9*
COC(=O)N/N=C1/C/C(=N\NC(=O)OC)c2ccccc21 | 115.2* | -26.9 | -4.2 | 12.2 | 113.1* | 9.3
Fc1ccc(-c2cc3nc(-c4ccccc4)cc(N4CCOCC4)n3n2)cc1 | 3.8 | -9.5 | 7.0 | 5.4 | nt | nt
CC(C)c1ccc(Nc2nnc(SCC(=O)NCC3CCCO3)s2)cc1 (stereo not given) | 9.9 | nt | 6.2 | 0.1 | nt | nt
COCC1CCCCN1C(=O)c1ccc(OC2CCN(CCc3ccccc3)CC2)cc1 (stereo not given) | 1.9 | 7.7 | 2.0 | -2.2 | nt | nt
Cc1nnc(NC(=O)C(C)Sc2nnc(-c3ccco3)n2C(C)C)s1 (stereo not given) | 0.2 | 0.3 | 9.3 | 7.6 | nt | nt
O=C(CCCCCNC(=O)c1ccccc1)N=Nc1c(O)[nH]c2c(Br)cc(Br)cc12 | 4.5 | 4.8 | 4.4 | 7.3 | nt | nt
CN(CC(=O)Nc1ccccc1C(F)(F)F)C(=O)c1ccc(N2C(=O)CCC2=O)cc1 | -0.2 | -6.5 | 9.6 | -10.7 | nt | nt
CCCC(C)c1nc(C(N)=O)c2[nH]c(=O)n(-c3ccc(OC)c(OC)c3)c2n1 (stereo not given) | 9.2 | -1.0 | 5.6 | 5.4 | nt | nt
COc1cc(/C=C/c2nnc3c4ccccc4ncn23)cc(OC)c1OC | 45.4 | 2.9 | 4.3 | 3.3 | nt | nt
CC1CCC/C(=N/NC(=O)c2ccccc2-n2cccc2)C1 (stereo not given) | 83.0* | -7.4 | 2.1 | 1.1 | 6.5 | 11.3*
SMILES | AHR act | PolyA inhibitor | proCasp7 act | procasp3 activ | AHR act confirm | PXR counter
O=C(C[C@@H]1C/C=C\C[C@H](Cc2ccc(F)cc2)C(=O)OC[C@H]2CCCN2C1=O)NCCO | -0.2 | nt | -3.4 | 4.5 | nt | nt
CCCCN(C(=O)CSCC(=O)Nc1ccc(C)cc1)c1c(N)n(Cc2ccccc2)c(=O)[nH]c1=O | 1.2 | -13.3 | 2.5 | 1.5 | nt | nt
COc1cc(C(=O)NCC(c2ccc(F)cc2)N2CCOCC2)ccc1OCc1ccccc1Cl (stereo not given) | -1.3 | -14.0 | 4.4 | 2.8 | nt | nt
CS(=O)(=O)Nc1cccc(-c2cnc3ccccc3n2)c1 | 87.8* | -1.0 | -5.4 | -6.3 | 119.8* | 8.0
COc1ccc(C(CNC(=O)c2oc3ccc(Cl)cc3c2C)N2CCCCC2)cc1 (stereo not given) | -0.5 | -4.0 | 2.8 | 3.6 | nt | nt
COc1cc(NC(=O)C/C(C)=N/NC(=O)C(=O)NCCO)c(OC)cc1Cl | 81.5* | -0.8 | 4.0 | -2.3 | 14.2 | 10.7*
Cc1ccc(-c2nc(SCC(=O)NCC3CCCO3)c(-c3ccc(Cl)cc3)[nH]2)cc1 (stereo not given) | 86.5* | -17.4 | 4.0 | -8.9 | 73.1* | 73.2*
Cc1c(-c2ccccn2)c(=O)[nH]n1-c1ccc(F)cc1 | 90.7* | -1.3 | -2.5 | 1.0 | 77.2* | 11.0*
COCC(C)NC(=O)c1oc2c(c1C)C1(CCC2)SCCS1 (stereo not given) | 11.2 | -11.9 | 12.6 | -3.0 | nt | nt
C=CCN1C(=O)c2ccc(C(=O)N(CC)CC(=O)Nc3cc(Cl)ccc3C)cc2C1=O | 1.3 | 6.1 | 6.3 | -2.1 | nt | nt
Cc1nc2ccc(C(=O)Nc3ccc4nc[nH]c4c3)cc2[nH]1 | 18.4 | -4.7 | 7.0 | 5.8 | nt | nt
COc1ccc(-c2cc(-c3cc(OC)ccc3O)[nH]n2)cc1 | 158.8* | 8.5 | 2.3 | -0.9 | 140.3* | 17.7*
CCCCc1cc2c(c(NC(C)=O)n1)c(=O)oc1ccccc12 | 94.5* | -20.6 | -0.8 | 1.9 | 98.7* | nt
COc1ccc(S(=O)(=O)Nc2cccc3ccc(O)cc23)cc1 | 4.6 | 4.2 | 12.8 | 11.7 | nt | nt
COc1ccc(OC)c(NC(=S)N(CCc2c(C)[nH]c3ccc(C)cc23)Cc2cccs2)c1 | 31.5 | -7.1 | -1.3 | -7.4 | nt | nt
O=[N+]([O-])c1cccc(NC(=S)Nc2nc(-c3ccccc3Cl)cs2)c1 | 86.9* | -16.7 | -6.5 | -4.8 | 56.3* | 22.7*
Cn1c(/C(C#N)=C(\O)c2ccc([N+](=O)[O-])cc2)nc2ccccc21 | 4.6 | 23.2 | 8.4 | 2.1 | nt | nt
Cn1cnnc1SCC(=O)NCCc1ccc(Cl)cc1Cl | 5.1 | 12.6 | -3.3 | 5.7 | nt | nt
Cc1cc(NC(=O)NC(=O)c2cccc(OC(F)(F)C(F)F)c2)n[nH]1 | 156.8* | 4.8 | -1.9 | 6.5 | 103.5* | 17.0*
NNC(=O)c1ccc2nc(-c3ccc(Br)cc3)cn2c1 | 99.8* | -18.7 | 12.2 | 2.2 | 49.9* | 21.3*
O=C(NN=C1CCCCCC1)c1cc2ccccc2cc1O | 3.3 | -13.4 | -4.8 | 2.1 | nt | nt
C/C(=N\NC(=O)C(=O)Nc1cc(Cl)ccc1Cl)c1ccncc1 | 89.3* | -4.7 | -8.1 | 6.8 | 1.1 | 10.0
COc1cc(NC(=O)c2cc(C)on2)cc(C(=O)Nc2cccc(C(F)(F)F)c2)c1 | 130.2* | -7.0 | 9.9 | -6.8 | 105.6* | 21.0*
Cc1ccc(-c2cc(-c3ccccc3C)[nH]n2)c(O)c1 | 101.5* | nt | -3.9 | 2.2 | 136.0* | 18.1*
CC(=O)Nc1c2c(nn1-c1cccc(Cl)c1)CS(=O)(=O)C2 | -0.9 | -1.8 | 12.3 | 3.1 | nt | nt
